# The source made the active and inactive calls. No cut-off for these calls is given here.
# Test system: not listed separately
# Assay: Ratio of growth inhibition of mouse Sarcoma 180/TG cells in presence of […] to growth inhibition of mouse Sarcoma 180/TG cells in absence of […] at 10 uM after 96 hrs
# Format: functional
# Details: not given
# Procedure, shortened: (§1)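 Log-phase Sarcoma 180/TG cells were seeded at 10^4 cells/mL in Fischer's medium with 10% horse serum at 37 °C. They were given the oxalate salt with or without 6-thioguanine (10^-6 M) for 96 h, and cell number/mL was counted. Ratio = cell count with 6-thioguanine / count without × 100.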
row,SMILES,Ratio
1,Brc1ccc([C@H]2CN3CCSC3=N2)cc1.O=C(O)C(=O)O,69

# Molecular target: T1, Alkaline phosphatase, tissue-nonspecific isozyme (Mus musculus) (UniProt P09242)
# T1 sequence (whole entry): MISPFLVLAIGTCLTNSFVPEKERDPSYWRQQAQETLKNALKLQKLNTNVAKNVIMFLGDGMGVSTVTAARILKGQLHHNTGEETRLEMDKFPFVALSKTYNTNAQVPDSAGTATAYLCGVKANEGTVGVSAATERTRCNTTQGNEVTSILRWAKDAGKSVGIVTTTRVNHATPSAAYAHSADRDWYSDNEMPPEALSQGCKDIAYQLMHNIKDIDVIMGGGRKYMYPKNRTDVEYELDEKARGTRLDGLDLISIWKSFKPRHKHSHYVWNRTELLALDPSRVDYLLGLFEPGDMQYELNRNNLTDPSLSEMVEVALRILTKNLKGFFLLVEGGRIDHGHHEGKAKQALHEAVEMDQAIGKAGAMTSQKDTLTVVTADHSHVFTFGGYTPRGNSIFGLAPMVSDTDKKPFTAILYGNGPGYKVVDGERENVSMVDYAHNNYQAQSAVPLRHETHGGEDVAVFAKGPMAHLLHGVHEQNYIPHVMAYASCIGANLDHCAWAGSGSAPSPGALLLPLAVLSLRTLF
# Assay: Inhibition of alkaline phosphatase in mouse Sarcoma 180/TG cells up to 5 x 10^-4 M
# Format: cell-based
# Details: not given
# Procedure, shortened: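 Particulate-bound alkaline phosphatase, partially purified from Sarcoma 180/TG ascites cells (4360 units/mL), exposed to oxalate salts at concentrations up to at least 5 x 10^-4 M and checked for significant inhibition.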
row,inhibition,SMILES
1,inactive,CC(=O)/N=C1\SCCN1CC(=O)c1cccc(C)c1
2,inactive,CC(=O)/N=c1\sccn1CC(=O)c1ccc(C)cc1
3,inactive,CSc1nc(-c2ccccc2)c[nH]1
4,inactive,Cc1ccc(C(=O)Cn2ccsc2=N)cc1
5,inactive,Cc1cccc(C(=O)CN2CCSC2=N)c1
6,inactive,N=C1SCCN1CC(=O)c1ccc2ccccc2c1
7,inactive,CC(=O)/N=C1\SCCN1CC(O)c1cccc(C)c1 (racemic)
8,inactive,CC(=O)/N=c1\sccn1CC(O)c1ccc(C)c(C)c1 (racemic)

# The remaining lines, values behind:
row,SMILES,inhibition
1,CC(=O)/N=C1\SCCN1CC(=O)c1ccc2ccccc2c1,inactive
2,CC(=O)/N=c1\sccn1CC(=O)c1ccc(Br)cc1,inactive
3,CC(=O)/N=c1\sccn1CC(=O)c1ccc(C)c(C)c1,inactive
4,CC(=O)/N=c1\sccn1CC(=O)c1ccc([N+](=O)[O-])cc1,inactive
5,CC(=O)/N=c1\sccn1CC(=O)c1ccc2ccccc2c1,inactive
6,CSc1nc(-c2ccccc2)cn1CCO,inactive
7,N=c1sccn1CC(=O)c1ccc(Br)cc1,inactive
8,N=c1sccn1CC(=O)c1ccc([N+](=O)[O-])cc1,inactive
9,N=c1sccn1CC(=O)c1ccc2ccccc2c1,inactive
10,CC(=O)/N=C1\SCCN1CC(O)c1ccc2ccccc2c1 (racemic),inactive
11,CC(=O)/N=c1\sccn1CC(O)c1ccc(Br)cc1 (racemic),inactive
12,CC(=O)/N=c1\sccn1CC(O)c1ccc(C)cc1 (racemic),inactive
13,CC(=O)/N=c1\sccn1CC(O)c1ccc([N+](=O)[O-])cc1 (racemic),inactive
14,CC(=O)/N=c1\sccn1CC(O)c1ccc2ccccc2c1 (racemic),inactive

# Molecular target: T2, Alkaline phosphatase, tissue-nonspecific isozyme (Mus musculus, UniProt P09242)
# T2 sequence (P09242 whole entry): T1 sequence (whole entry)
# Assay: Inhibition of alkaline phosphatase in mouse Sarcoma 180/TG cells
# Format: cell-based
# Details: read-out: I50
# Procedure, shortened: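 Partially purified particulate-bound alkaline phosphatase from Sarcoma 180/TG ascites cells (4360 units/mL); compounds tested as oxalate salts; IC50 taken as the concentration cutting observed enzyme activity by 50%.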
row,IC50 [µM],SMILES
1,11,Cc1ccc(C2CN3C=CSC3=N2)cc1C (racemic)
2,6.6,Cc1ccc(C2CN3C=CSC3=N2)cc1 (racemic)
3,50,C1=CN2CC(c3cccs3)N=C2S1 (racemic)
4,8.1,Cc1ccc(C2CN3CCSC3=N2)cc1 (racemic)

# Second part, the compound before the results:
row,SMILES,IC50 [µM]
1,Brc1ccc([C@H]2CN3CCSC3=N2)cc1.O=C(O)C(=O)O,1.8
2,C1=CN2CC(c3ccccc3)N=C2S1 (racemic),45
3,Brc1ccc(C2CN3C=CSC3=N2)cc1 (racemic),1.3
4,O=[N+]([O-])c1ccc(C2CN3C=CSC3=N2)cc1 (racemic),8.3
5,Brc1cccc(C2CN3C=CSC3=N2)c1 (racemic),2
6,C1=CN2CC(c3ccc4ccccc4c3)N=C2S1 (racemic),1
7,c1ccc(C2CN3CCSC3=N2)cc1 (racemic),38
8,Brc1ccc(C2CN3CCSC3=N2)cc1 (racemic),2.6
9,Clc1ccc(C2CN3CCSC3=N2)cc1 (racemic),4.5
10,Fc1ccc(C2CN3CCSC3=N2)cc1 (racemic),16
11,Cc1cccc(C2CN3CCSC3=N2)c1 (racemic),40
12,O=[N+]([O-])c1cccc(C2CN3CCSC3=N2)c1 (racemic),38
13,c1ccc2cc(C3CN4CCSC4=N3)ccc2c1 (racemic),9

# Test system: not listed separately
# Assay: Ratio of growth inhibition of mouse Sarcoma 180/TG cells in presence of […] to growth inhibition of mouse Sarcoma 180/TG cells in absence of […] at 50 uM after 96 hrs
# Format: functional
# Details: not given
# Procedure, shortened: as §1
row,SMILES,Ratio
1,Brc1ccc([C@H]2CN3CCSC3=N2)cc1.O=C(O)C(=O)O,66

# Test system: not listed separately
# Assay: Ratio of growth inhibition of mouse Sarcoma 180/TG cells in presence of […] to growth inhibition of mouse Sarcoma 180/TG cells in absence of […] at 100 uM after 96 hrs
# Format: functional
# Details: not given
# Procedure, shortened: as §1
row,SMILES,Ratio
1,Brc1ccc([C@H]2CN3CCSC3=N2)cc1.O=C(O)C(=O)O,49

# From ChEMBL document CHEMBL3244381, “Tetramisole analogues as inhibitors of alkaline phosphatase, an enzyme involved in the resistance of neoplastic cells to 6-thiopurines” (J Med Chem, 1977)
